# Sampled rows, rich in hits. Any-hit rate of the full collection: about 1.6%.
# PG9 binder = PG9 antibody binding by small molecule. TR-FRET gp120-PG9 antibody binding. inhibition, % at 6.7 µM. 360,000 tested, 0.43% active; in the data active means inhibition above about 8.5%
# VLA-4 inh = inhibition in a human VLA-4 binding assay; VLA-4 expressing cells, ligand binding flow cytometry; P13612; inhibition, % (about 7 µM as worked out from the volumes in the protocol); 330,000 tested, 0.2% active; AID 2557; in the data active means inhibition above about 50%
# NR2E3 ag-1 = NR2E3 (human) agonism; 320,000 tested, 0.12% active; Q9Y5X4; GST-NR2E3/biotin-RetCOR TR-FRET, 1536-well; inhibition of corepressor binding, % at 4.78 µM;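 active means percent inhibition above the cutoff of mean plus 3 SD of all tested compounds, set per screening campaign, cut at about 20% in these data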
#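 System: GST-tagged NR2E3 plus biotinylated RetCOR corepressor; Buffer or medium: pH 7.5 Tris-based buffer; Probe or stimulus: RetCOR corepressor, biotinylated, 7 nM; Doses: compound at 4.8 µM, single dose; Schedule: 5 h incubation at 4 °C; Technique: time-resolved FRET; Evaluation: percent inhibition of TR-FRET ratio; Replication: one well per compound, singlicate testing.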
# Rev-erbA mod = modulates human Rev-erb alpha binding to DNA; P20393; Rev-erbα–FITC-DNA binding, fluorescence polarization, 90 min; activity, % at 10 µM; 370,000 tested, 0.79% active;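 active means activity above about 14%, limit read from the data; passing the limit was not always enough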
# Target sequence (P20393 whole entry, looked up): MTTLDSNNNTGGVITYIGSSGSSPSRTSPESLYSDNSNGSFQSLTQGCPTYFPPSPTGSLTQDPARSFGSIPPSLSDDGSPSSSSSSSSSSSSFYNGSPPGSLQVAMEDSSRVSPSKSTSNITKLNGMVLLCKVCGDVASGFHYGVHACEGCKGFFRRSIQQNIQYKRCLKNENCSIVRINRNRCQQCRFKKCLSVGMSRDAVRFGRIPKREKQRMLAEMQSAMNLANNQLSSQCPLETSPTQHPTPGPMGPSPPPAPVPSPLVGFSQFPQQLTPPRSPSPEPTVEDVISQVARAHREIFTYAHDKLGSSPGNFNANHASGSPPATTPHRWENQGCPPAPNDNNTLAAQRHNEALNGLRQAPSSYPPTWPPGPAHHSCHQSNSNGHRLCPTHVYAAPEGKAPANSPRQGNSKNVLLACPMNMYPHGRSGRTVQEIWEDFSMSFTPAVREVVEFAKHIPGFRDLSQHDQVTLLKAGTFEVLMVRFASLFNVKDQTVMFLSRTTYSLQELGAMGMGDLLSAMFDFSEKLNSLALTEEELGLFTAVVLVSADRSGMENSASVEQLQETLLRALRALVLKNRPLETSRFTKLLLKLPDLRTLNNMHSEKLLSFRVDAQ
# NR2E3 ag-2 = agonists of human NR2E3 nuclear receptor; CHO-S Gal4-NCOR/VP16-NR2E3 two-hybrid, luciferase; 360,000 tested, 0.35% active; Q9Y5X4; inhibition of corepressor binding, % at 3.98 µM; AID 602229;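 active means inhibition above the mean of all tested compounds plus 3 SD, cut at about 70% in these data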;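 further: higher means lower luciferase signal from less NR2E3 corepressor binding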
# VLA-4 allo CP = confirmation of allosteric modulators of human VLA-4 integrin; shares compounds with VLA-4 inh; U937 cells, HUTS-21 LIBS mAb binding, flow cytometry; LDV ligand present at threefold Kd; inhibition, % at 6.7 µM; 1,300 tested, 2% active; AID 2813; in the data active means inhibition above about 40%
# Hits are given with their value; 0 = inactive; - = not tested or not shown; ! = not confirmed by another sample.
SMILES,PG9 binder,VLA-4 inh,NR2E3 ag-1,Rev-erbA mod,NR2E3 ag-2,VLA-4 allo CP
N#CCCN(C(=O)COC(=O)CCc1nc2ccccc2c(=O)[nH]1)c1ccccc1F,0,51,0,0,0,0
Cc1ccc(CNC(=O)C2CCCCN2S(=O)(=O)c2ccccc2)cc1 (centres undefined),0,55,0,0,0,0
CCn1cc(CNC(=O)c2cc(COc3ccc(F)cc3Cl)on2)cn1,0,0,0,0,0,-
CCCC(=O)Nc1cccc(Oc2nc(C)cc(C)c2C#N)c1,0,89,0,0,0,0
CC(=O)NN1C(=O)/C(=C2/Sc3ccccc3N2C)SC1=S,0,0,0,0,0,0
CCN(CC)C(=O)Cn1nc(Cc2ccncc2)c2ccccc2c1=O,-,-,-,0,-,-
O=C(Cn1cc(C(=O)C2CC2)c2ccccc21)NC1CCCC1,0,58,0,0,0,0
Cc1ccc(-c2c(NC(=O)c3cccc(C)c3)nc3ncccn23)cc1,-,-,-,0,-,-
COCCNC(=O)C1(C(F)(F)F)CC(CCCO)CCCO1 (centres undefined),0,0,0,0,0,-
CCOc1ccc2nc(SCC(=O)NNC(=O)c3ccco3)c(C)cc2c1,0,0,0,0,0,-
O=c1[nH]cnc2c1nc(SCc1ccccc1)n2C1OC(CO)C(O)C1O (centres undefined),0,51,0,0,0,0
N#Cc1ccc(CNC(=O)N2CCOCC2)cc1,0,0,0,0,0,0
N#CC(C(=O)NCCc1ccccc1)c1nc2ccccc2nc1N1CCOCC1 (centres undefined),0,0,0,0,0,-
COc1ccc2c(C)cc(SCC(=O)Nc3c(C)n(C)n(-c4ccccc4)c3=O)nc2c1,0,94,0,0,0,0
O=C(Nc1ccc(Cl)c(C(F)(F)F)c1)c1ccncc1,0,0,0,0,0,-
Cc1ccc(Nc2nc3ccccc3n3nnnc23)cc1,0,0,0,0,0,-
Cc1ccc(-n2nc3c(=O)n(CC(=O)NCCCc4ccccc4)nc(C)c3c2C)cc1,0,0,0,0,0,-
O=C(Nc1ccc(F)cc1)C1CCN(C(=O)c2ccc(F)cc2)CC1,0,0,0,0,0,0
O=C(OCc1c(F)cccc1Cl)c1cccnc1Cl,0,51,0,0,0,0
Cc1ccccc1C(=O)N1CCC(C(=O)Nc2ccc(F)cc2)CC1,0,0,0,0,0,-
O=C(c1cc(-c2ccccn2)nc2c(Cl)cccc12)N1CCN(C(=O)C2CCCO2)CC1 (centres undefined),0,0,0,0,0,0
COCCn1c(Cc2ccccc2)nnc1SCc1ccc([N+](=O)[O-])cc1,0,0,0,0,0,0
COc1cccc2sc3ccc(C#CC4(O)CCCCC4)cc3c(=O)c12,0,0,0,0,0,-
CN(Cc1ccccc1)C(=O)CN(C)S(=O)(=O)c1ccc(F)cc1,0,0,0,0,0,0
COC(=O)c1ccc(C)c(NC(=O)c2ccc(Cl)c([N+](=O)[O-])c2)c1,0,54,0,0,0,0
SMILES,PG9 binder,VLA-4 inh,NR2E3 ag-1,Rev-erbA mod,NR2E3 ag-2,VLA-4 allo CP
N#Cc1cc2ccccc2nc1SCc1ccccn1,0,0,0,0,0,-
CSc1nc2ccc(NS(=O)(=O)c3c(Cl)cccc3Cl)cc2s1,0,0,0,0,0,-
C=CCNc1nc(-c2c(C)nc3sccn23)cs1,0,0,0,0,0,-
CC(=O)c1c(C)oc2ccc(NS(=O)(=O)c3cccs3)cc12,0,0,0,0,0,-
CCCC[C@@H]1C=C(C(=O)O)[C@H](c2ccc(Cl)cc2)N1S(=O)(=O)c1ccc(C)cc1,0,0,-,0,0,0
Cn1c(=N)n(CC(O)c2ccco2)c2ccccc21 (centres undefined),0,0,0,0,0,-
CCOC(=O)C1CCCN(C2CC(=O)N(c3cccc(C(F)(F)F)c3)C2=O)C1 (centres undefined),0,0,0,0,0,0
CCC(C(=O)OC)n1cnc2c(nnn2-c2cccc(OC)c2)c1=O (centres undefined),0,0,0,0,0,0
O=C(/C=C/c1ccccc1)NNc1ccc(Cl)cc1,0,55,0,0,0,0
Cc1ccc(C(=O)c2cc([N+](=O)[O-])ccc2N2CC(C)OC(C)C2)cc1 (centres undefined),0,0,0,0,0,0
Cc1ccccc1-c1nc2cc(Cl)ccc2c(=O)o1,0,0,0,0,0,0
Cc1cccc(NC(=O)NN(C(=O)c2ccccc2Cl)C(C)(C)C)c1,-,-,-,0,-,-
COC(=O)c1[nH]c2c(c1C)C(=O)CC(c1cccc(OC)c1)C2 (centres undefined),0,0,0,0,0,-
NS(=O)(=O)c1cc(C(=O)OCC(=O)Nc2ccc(Cl)cc2[N+](=O)[O-])ccc1Cl,0,52,0,0,0,0
Cc1cc(N2CCN(c3cccc(C(F)(F)F)c3)CC2)n2ncnc2n1,0,0,0,0,0,-
COc1ccccc1CNc1nc(NCc2cccc(OC)c2OC)c2sccc2n1,0,-,-,0,0,-
N#Cc1cccc(NC(=O)O[C@@H]2CC[C@@]34CCCN3C(=O)CCC[C@H]4C2)c1,-,-,-,0,-,-
CC(C)C(=O)N1CCN(c2ccccc2NC(=S)NC(=O)c2ccco2)CC1,0,0,0,0,0,-
CN1CCc2nc(SCC(=O)Nc3ccc(Cl)cc3)c(C#N)cc2C1,0,106,0,0,0,0
CSc1ccc2c(c1)C(N1CCN(C)CC1)Cc1ccccc1S2 (centres undefined),0,55!,0,0,0,0
CCOc1ccc(-n2c(SCC(=O)Nc3ccccc3-c3ccccc3)nnc2-c2cccs2)cc1,-,-,-,0,-,-
COc1ccc(/C=C2\CC3(OC(=O)c4ccco4)CCCN2C3)cc1 (centres undefined),-,-,-,0,-,-
COC(=O)[C@]1(Cc2ccccc2)N[C@H](CN(C)S(=O)(=O)c2ccc(-c3ccccc3)cc2)[C@@H]2C(=O)N(Cc3ccccc3)C(=O)[C@@H]21,0,0,-,0,0,0
CC(C)Oc1cccc(-c2cc(C(=O)N3CCN(c4ncccn4)CC3)c3ccccc3n2)c1,0,0,0,0,0,0
O=C(c1ccccc1)c1cc([N+](=O)[O-])ccc1N1CCOCC1,0,0,0,0,0,0
CC(Sc1nnnn1-c1ccccc1)C(=O)Nc1ccc(N2CCN(C)CC2)cc1 (centres undefined),0,102,0,0,0,0

# Bioassay records: PubChem BioAssay, several laboratories
